Reference: the M2OR odorant receptor database
Where a chain is given by its changes, count along the chain named.

What was measured:
Conditions in all cases: stereoisomer not certain
OR7C1 (Homo sapiens) = target: T1, OR7C1 (Homo sapiens) (UniProt O76099)
T1 sequence (whole entry): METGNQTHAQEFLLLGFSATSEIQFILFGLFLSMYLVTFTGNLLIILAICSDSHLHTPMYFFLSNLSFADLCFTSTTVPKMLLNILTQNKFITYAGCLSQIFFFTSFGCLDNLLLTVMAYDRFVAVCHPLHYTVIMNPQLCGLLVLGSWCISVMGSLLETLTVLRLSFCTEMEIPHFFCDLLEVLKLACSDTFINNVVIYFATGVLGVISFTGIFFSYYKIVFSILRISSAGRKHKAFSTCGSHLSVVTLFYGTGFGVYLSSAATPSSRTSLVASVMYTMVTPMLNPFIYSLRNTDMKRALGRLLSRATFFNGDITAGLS
Procedure, shortened: (§1)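 Values were gathered from published papers (main text and supplementary material), with extra details requested from the original authors when needed, and checked for typos and inconsistencies. Each receptor–molecule pair is called responsive (active) if the original authors judged the measured signal statistically different from baseline, and non-responsive (inactive) otherwise. Assay methods varied by source, often transient mammalian cell-line luciferase assays. Recorded details include cell line, G-protein, co-transfected protein and tags.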

OR7C2 (Homo sapiens) = target: T2, OR7C2 (Homo sapiens) (UniProt O60412)
T2 sequence (whole entry): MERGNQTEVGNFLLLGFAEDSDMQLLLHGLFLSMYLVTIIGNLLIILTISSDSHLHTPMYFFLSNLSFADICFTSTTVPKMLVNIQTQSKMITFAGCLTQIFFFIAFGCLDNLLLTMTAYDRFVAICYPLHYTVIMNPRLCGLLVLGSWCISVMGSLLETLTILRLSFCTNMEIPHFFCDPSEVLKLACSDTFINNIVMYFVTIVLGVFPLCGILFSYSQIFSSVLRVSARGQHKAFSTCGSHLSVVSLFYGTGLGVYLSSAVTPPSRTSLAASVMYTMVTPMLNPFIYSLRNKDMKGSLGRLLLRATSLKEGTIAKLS
Procedure, shortened: as §1

OR7D2 (Homo sapiens) = target: T3, OR7D2 (Homo sapiens) (UniProt Q96RA2)
T3 sequence (whole entry): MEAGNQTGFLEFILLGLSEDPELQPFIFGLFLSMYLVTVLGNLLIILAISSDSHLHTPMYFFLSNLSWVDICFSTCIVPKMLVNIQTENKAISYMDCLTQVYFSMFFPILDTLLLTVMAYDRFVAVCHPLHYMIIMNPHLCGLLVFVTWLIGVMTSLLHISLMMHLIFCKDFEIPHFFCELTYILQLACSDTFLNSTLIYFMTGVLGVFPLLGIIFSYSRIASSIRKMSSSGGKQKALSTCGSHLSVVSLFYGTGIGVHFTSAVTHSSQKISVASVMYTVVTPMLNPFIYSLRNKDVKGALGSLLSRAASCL
Procedure, shortened: as §1

OR7D4 (Homo sapiens) = target: T4, OR7D4 (Homo sapiens) (UniProt Q8NG98)
T4 sequence (whole entry): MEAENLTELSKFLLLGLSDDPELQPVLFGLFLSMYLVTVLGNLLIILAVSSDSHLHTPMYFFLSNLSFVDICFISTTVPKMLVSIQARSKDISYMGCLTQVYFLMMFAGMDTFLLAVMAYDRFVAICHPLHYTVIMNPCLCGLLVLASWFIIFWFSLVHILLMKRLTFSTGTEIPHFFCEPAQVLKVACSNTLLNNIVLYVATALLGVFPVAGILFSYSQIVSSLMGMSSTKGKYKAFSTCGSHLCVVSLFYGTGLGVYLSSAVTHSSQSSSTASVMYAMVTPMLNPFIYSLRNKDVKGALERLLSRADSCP
Procedure, shortened: as §1

OR7E24 (Homo sapiens) = target: T5, OR7E24 (Homo sapiens) (UniProt Q6IFN5)
T5 sequence (whole entry): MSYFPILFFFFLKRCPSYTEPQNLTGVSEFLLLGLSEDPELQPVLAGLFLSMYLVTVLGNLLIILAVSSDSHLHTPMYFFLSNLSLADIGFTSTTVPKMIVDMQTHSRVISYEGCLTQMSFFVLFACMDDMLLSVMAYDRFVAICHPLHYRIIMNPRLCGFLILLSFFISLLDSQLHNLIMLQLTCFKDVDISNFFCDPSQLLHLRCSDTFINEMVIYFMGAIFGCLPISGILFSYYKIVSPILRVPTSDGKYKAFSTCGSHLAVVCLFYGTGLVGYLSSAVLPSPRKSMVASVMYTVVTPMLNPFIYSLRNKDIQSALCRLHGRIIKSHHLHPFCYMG
Procedure, shortened: as §1

OR7G1 (Homo sapiens) = target: T6, OR7G1 (Homo sapiens) (UniProt Q8NGA0)
T6 sequence (whole entry): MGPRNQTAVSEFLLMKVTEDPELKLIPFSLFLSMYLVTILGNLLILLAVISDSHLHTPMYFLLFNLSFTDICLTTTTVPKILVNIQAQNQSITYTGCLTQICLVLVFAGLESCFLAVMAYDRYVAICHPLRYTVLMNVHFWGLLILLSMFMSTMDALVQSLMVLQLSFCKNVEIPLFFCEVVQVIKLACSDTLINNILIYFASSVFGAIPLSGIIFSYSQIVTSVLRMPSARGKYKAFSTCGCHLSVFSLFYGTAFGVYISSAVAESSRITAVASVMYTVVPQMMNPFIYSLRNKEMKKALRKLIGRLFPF
Procedure, shortened: as §1

OR7G2 (Homo sapiens) = target: T7, OR7G2 (Homo sapiens) (UniProt Q8NG99)
T7 sequence (whole entry): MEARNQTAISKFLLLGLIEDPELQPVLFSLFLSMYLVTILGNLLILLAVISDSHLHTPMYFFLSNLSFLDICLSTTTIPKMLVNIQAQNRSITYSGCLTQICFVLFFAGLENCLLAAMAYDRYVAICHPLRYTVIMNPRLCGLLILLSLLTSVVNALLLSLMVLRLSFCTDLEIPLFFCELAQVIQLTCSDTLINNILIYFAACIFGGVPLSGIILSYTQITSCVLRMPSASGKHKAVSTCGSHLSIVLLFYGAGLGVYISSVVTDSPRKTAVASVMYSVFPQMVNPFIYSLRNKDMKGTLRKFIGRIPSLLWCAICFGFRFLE
Procedure, shortened: as §1

OR7G3 (Homo sapiens) = target: T8, OR7G3 (Homo sapiens) (UniProt Q8NG95)
T8 sequence (whole entry): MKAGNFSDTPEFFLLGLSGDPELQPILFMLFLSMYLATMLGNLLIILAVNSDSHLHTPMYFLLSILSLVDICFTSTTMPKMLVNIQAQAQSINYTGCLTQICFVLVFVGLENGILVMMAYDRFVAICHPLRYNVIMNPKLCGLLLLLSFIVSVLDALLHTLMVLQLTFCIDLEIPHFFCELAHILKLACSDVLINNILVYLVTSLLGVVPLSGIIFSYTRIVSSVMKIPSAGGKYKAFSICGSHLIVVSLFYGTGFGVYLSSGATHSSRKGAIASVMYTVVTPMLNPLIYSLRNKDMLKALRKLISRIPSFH
Procedure, shortened: as §1

OR8A1 (Homo sapiens) = target: T9, OR8A1 (Homo sapiens) (UniProt Q8NGG7)
T9 sequence (whole entry): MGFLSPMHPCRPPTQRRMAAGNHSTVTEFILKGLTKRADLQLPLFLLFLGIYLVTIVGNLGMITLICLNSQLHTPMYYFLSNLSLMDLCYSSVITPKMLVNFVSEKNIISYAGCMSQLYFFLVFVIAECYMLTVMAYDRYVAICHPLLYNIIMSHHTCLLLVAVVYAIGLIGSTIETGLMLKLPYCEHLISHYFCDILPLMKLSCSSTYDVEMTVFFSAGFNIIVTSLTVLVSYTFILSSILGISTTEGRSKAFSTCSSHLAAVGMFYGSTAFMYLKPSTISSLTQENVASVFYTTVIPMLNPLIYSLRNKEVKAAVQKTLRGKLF
Procedure, shortened: as §1

OR8B12 (Homo sapiens) = target: T10, OR8B12 (Homo sapiens) (UniProt Q8NGG6)
T10 sequence (whole entry): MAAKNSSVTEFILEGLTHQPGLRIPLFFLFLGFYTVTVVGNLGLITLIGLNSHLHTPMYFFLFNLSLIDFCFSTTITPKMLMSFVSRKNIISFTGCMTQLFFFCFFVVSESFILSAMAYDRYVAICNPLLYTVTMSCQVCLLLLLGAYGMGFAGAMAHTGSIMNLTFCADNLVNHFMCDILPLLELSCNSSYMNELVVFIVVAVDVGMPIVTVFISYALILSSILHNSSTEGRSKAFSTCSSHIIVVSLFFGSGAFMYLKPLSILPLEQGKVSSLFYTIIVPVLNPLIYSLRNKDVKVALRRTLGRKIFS
Procedure, shortened: as §1

OR8B2 (Homo sapiens) = target: T11, OR8B2 (Homo sapiens) (UniProt Q96RD0)
T11 sequence (whole entry): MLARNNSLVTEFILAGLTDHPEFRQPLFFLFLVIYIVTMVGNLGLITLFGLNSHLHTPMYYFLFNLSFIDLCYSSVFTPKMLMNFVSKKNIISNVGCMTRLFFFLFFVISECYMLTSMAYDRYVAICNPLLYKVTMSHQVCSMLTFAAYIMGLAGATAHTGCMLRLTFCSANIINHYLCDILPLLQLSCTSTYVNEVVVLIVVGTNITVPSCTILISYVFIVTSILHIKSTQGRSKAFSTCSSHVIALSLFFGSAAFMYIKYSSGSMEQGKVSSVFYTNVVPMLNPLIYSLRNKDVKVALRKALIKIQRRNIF
Procedure, shortened: as §1

OR8B3 (Homo sapiens) = target: T12, OR8B3 (Homo sapiens) (UniProt Q8NGG8)
T12 sequence (whole entry): T11 sequence (whole entry) with R24Q, I34V, T47I, N94Y, R100Q, T205I, T208M
Procedure, shortened: as §1

OR7A5 M81I = test system: T13, OR7A5 M81I
T13 sequence (whole entry): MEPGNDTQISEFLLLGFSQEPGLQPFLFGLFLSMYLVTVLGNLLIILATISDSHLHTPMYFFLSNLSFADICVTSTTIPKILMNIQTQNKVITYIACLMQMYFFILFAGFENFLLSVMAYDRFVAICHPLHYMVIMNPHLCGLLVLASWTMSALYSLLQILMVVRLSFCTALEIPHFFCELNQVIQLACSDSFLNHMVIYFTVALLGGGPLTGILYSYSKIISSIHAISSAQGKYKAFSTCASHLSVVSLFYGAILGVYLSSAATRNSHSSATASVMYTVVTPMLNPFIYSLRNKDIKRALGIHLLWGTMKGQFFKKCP
Procedure, shortened: as §1

OR7C1 V126I E171K = test system: T14, OR7C1 V126I E171K
T14 sequence (whole entry): T1 sequence (whole entry) with V126I, E171K
Procedure, shortened: as §1

OR7D4 R88W = test system: T15, OR7D4 R88W
T15 sequence (whole entry): T4 sequence (whole entry) with R88W
Procedure, shortened: as §1

OR7D4 = test system: T16, OR7D4
T16 sequence (whole entry): T4 sequence (whole entry) with R88W, T133M
Procedure, shortened: as §1

OR7G2 = test system: T17, OR7G2
T17 sequence (whole entry): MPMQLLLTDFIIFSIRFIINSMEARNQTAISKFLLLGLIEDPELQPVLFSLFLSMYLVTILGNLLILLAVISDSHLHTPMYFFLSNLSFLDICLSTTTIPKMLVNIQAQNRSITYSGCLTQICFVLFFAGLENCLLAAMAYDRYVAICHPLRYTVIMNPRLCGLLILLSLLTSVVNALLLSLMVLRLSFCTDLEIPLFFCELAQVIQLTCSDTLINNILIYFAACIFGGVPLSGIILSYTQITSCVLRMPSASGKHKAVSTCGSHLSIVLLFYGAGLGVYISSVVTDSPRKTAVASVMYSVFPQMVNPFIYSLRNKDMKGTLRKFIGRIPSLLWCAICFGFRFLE
Procedure, shortened: as §1

OR7G3 M29V = test system: T18, OR7G3 M29V
T18 sequence (whole entry): T8 sequence (whole entry) with M29V
Procedure, shortened: as §1

OR8B2 L164F = test system: T19, OR8B2 L164F
T19 sequence (whole entry): T11 sequence (whole entry) with L164F
Procedure, shortened: as §1

OR8B2 S273F = test system: T20, OR8B2 S273F
T20 sequence (whole entry): T11 sequence (whole entry) with S273F
Procedure, shortened: as §1

Measured: odorant receptor agonist call

CCC(S)C(C)CO (configuration not stated)
inactive: OR7C1 (Homo sapiens) | OR7C2 (Homo sapiens) | OR7D2 (Homo sapiens) | OR7D4 (Homo sapiens) | OR7E24 (Homo sapiens) | OR7G1 (Homo sapiens) | OR7G2 (Homo sapiens) | OR7G3 (Homo sapiens) | OR8A1 (Homo sapiens) | OR8B12 (Homo sapiens) | OR8B2 (Homo sapiens) | OR8B3 (Homo sapiens)

CCC1OC(C)=C(O)C1=O (configuration not stated)
inactive: OR7A5 M81I | OR7C1 (Homo sapiens) | OR7C1 V126I E171K | OR7C2 (Homo sapiens) | OR7D2 (Homo sapiens) | OR7D4 (Homo sapiens) | OR7D4 R88W | OR7D4 | OR7E24 (Homo sapiens) | OR7G1 (Homo sapiens) | OR7G2 | OR7G3 (Homo sapiens) | OR7G3 M29V | OR8A1 (Homo sapiens) | OR8B12 (Homo sapiens) | OR8B2 (Homo sapiens) | OR8B2 L164F | OR8B2 S273F | OR8B3 (Homo sapiens)

Cc1cnc(C)c(C)n1
inactive: OR7A5 M81I | OR7C1 (Homo sapiens) | OR7C1 V126I E171K | OR7C2 (Homo sapiens) | OR7D2 (Homo sapiens) | OR7D4 (Homo sapiens) | OR7D4 R88W | OR7D4 | OR7E24 (Homo sapiens) | OR7G1 (Homo sapiens) | OR7G2 | OR7G3 (Homo sapiens) | OR7G3 M29V | OR8A1 (Homo sapiens) | OR8B12 (Homo sapiens) | OR8B2 (Homo sapiens) | OR8B2 L164F | OR8B2 S273F | OR8B3 (Homo sapiens)

CC(CO)CS (configuration not stated)
inactive: OR7C1 (Homo sapiens) | OR7C2 (Homo sapiens) | OR7D2 (Homo sapiens) | OR7D4 (Homo sapiens) | OR7E24 (Homo sapiens) | OR7G1 (Homo sapiens) | OR7G2 (Homo sapiens) | OR7G3 (Homo sapiens) | OR8A1 (Homo sapiens) | OR8B12 (Homo sapiens) | OR8B2 (Homo sapiens) | OR8B3 (Homo sapiens)
